# Screening data deposited in PubChem BioAssay by several laboratories.
# The entries come from a sample that favours hits as a whole.
# Diaphorase inh = diaphorase inhibition or chemical oxidation counter-screen; diaphorase resazurin-to-resorufin fluorescence, NADH, 16 min; bacterial (C. kluyveri) enzyme, not human; inhibition, % at 20 µM; 190,000 tested, 0.69% active; AID 1217;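 active = primary screen inhibition at 20 µM above a set limit, cut at about 50% in these data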;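 also: plate controls were DMSO with full reaction for no effect and wells lacking NADH for full effect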
#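 Test system: diaphorase enzyme from Clostridium kluyveri; amount: diaphorase at 0.14 U/mL in enzyme working solution; detection: fluorescence of resorufin formed from resazurin, Ex 544/Em 590 nm; times: reaction incubation of 16 min at room temperature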
# L major viab = inhibitors of Leishmania major promastigote growth; 200,000 tested, 9% active; inhibition, % at 10 µM; Leishmania major promastigotes, resazurin fluorescence viability;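 also: promastigotes grown with compound for 44 hours at 28 °C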
# Diaph act CS = diaphorase activation or chemical reduction counter-screen; activation factor at 20 µM; Diaphorase/resazurin coupled assay, resorufin fluorescence, 16 min; hits give high values; 1 = vehicle wells, 0 = NADH-free wells; 190,000 tested, 0.005% active; AID 1229;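 active = diaphorase activity raised at least twofold by the compound at 20 µM; inactive = activation factor below 2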
#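 Material: Clostridium kluyveri diaphorase, purified enzyme; Quantity: enzyme 0.07 U/mL final; Medium: HEPES pH 7.4 buffer with MgCl2 and Tween 20; Dosing: single compound dose of 20 µM, 1% DMSO final; Schedule: 16 min reaction at room temperature; Measured by: red resorufin fluorescence at 544/590 nm excitation/emission.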
# G6PDH CS = L. mesenteroides G6PDH inhibition counter-screen; Purified L. mesenteroides G6PDH, diaphorase/resazurin coupled fluorescence, 45 min; inhibition, % at 5 µM; 200,000 tested, 0.12% active
# PfGluPho inh = PfG6PD (Plasmodium falciparum) enzyme inhibition; PfGluPho enzyme, NADPH resazurin-diaphorase fluorescence; inhibition, % at 20 µM; 350,000 tested, 0.78% active;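 active = inhibition reaching at least a set limit at 20 µM in the primary screen, cut at about 59% in these data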;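 also: 0% = DMSO wells with substrate and 100% = DMSO wells lacking glucose-6-phosphate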
# DTT redox prof = compounds producing H2O2 with reducing agent – biochemical, NIH compound library profiling, artefact control for MLSCN library redox annotation, primary screen | DTT-dependent redox cycling H2O2, phenol red/HRP absorbance; 100% = 100 µM peroxide control, 0% = buffer | activation, % at 10 µM | 200,000 tested, 0.03% active | AID 878;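 active = activation of at least 50% relative to the plate's high and low controls in the primary single-dose screen; inactive = activation below 50%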;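 also: compound incubated with DTT at 0.8 mM final as the reducing agent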
# * = called active by the depositor; / = no result shown. Rule as the data show it, unless noted: active = inhibition above about 50%; inactive = the rest.
SMILES,Diaphorase inh,L major viab,Diaph act CS,G6PDH CS,PfGluPho inh,DTT redox prof
COc1cccc2sc(Nc3nc(-c4ccccn4)cs3)nc12,35,100*,0.6,15,/,0
Brc1cccc(OCCN2CCOCC2)c1,/,/,/,/,-7,/
O=C(CSc1nncs1)NCCCc1ccccc1,-4,-5,1,18,1,0
COC(=O)c1ccc(CSc2nc3ccccc3c(=O)n2CC(C)C)o1,17,22,0.8,3,-1,-3
COc1ccc(-n2c(SCC(=O)Nc3cccc(S(N)(=O)=O)c3)nc3ccccc3c2=O)cc1OC,/,/,/,/,3,/
COCCOC(=O)C1=C(C)NC(=O)NC1c1c(F)cccc1Cl (centres undefined),10,4,0.9,6,-8,0
CCN1CCN(c2cc(C)c3cc(NC(=O)c4ccncc4)ccc3n2)CC1,-17,65*,1.2,4,-16,-1
N#Cc1ccccc1OCC(=O)N(Cc1nnc(-c2ccccc2Cl)o1)C1CC1,/,/,/,/,-9,/
CCc1nn2c(=O)cc(CSc3nc4sc5c(c4c(=O)n3C)CCCC5)nc2s1,/,-10,/,/,/,0
O=C(CN1c2cccc3cccc(c23)S1(=O)=O)NCCc1ccc(F)cc1,/,/,/,/,0,/
C[C@@H]1CN([C@@H](C)CO)C(=O)c2cc(Br)cnc2O[C@H]1CN(C)C(=O)c1ccccc1F,/,/,/,/,-9,/
COc1ncccc1C(=O)N1CCCC(C(=O)Nc2cccc(-c3ccc(F)cc3)c2)C1 (centres undefined),/,/,/,/,-2,/
Cn1c(=O)c([N+](=O)[O-])c(NCC(O)c2ccccc2)c2ccccc21 (centres undefined),26,5,0.7,10,-6,0
N#C/C(=C\c1cccs1)c1nc2ccccc2[nH]1,17,60*,0.8,2,13,0
CCN(CC)CCCNc1nc2cc(OC)c(OC)cc2c2nc(-c3ccccc3)nn12,0,101*,1,5,4,0
COCc1c(C(=O)NCCc2ccc(OC(F)F)cc2)oc2ccccc12,/,/,/,/,5,/
CCOC(=O)C1=C(C)N=c2s/c(=C3/C(=O)Nc4ccccc43)c(=O)n2C1c1ccc(C)cc1 (centres undefined),9,54*,0.9,8,18,0
CC1CCCC(CC(N)=O)CC1 (centres undefined),/,/,/,/,3,/
C=CCn1c(O)c(N=NC(=S)Nc2ccc(OC)cc2)c2ccccc21,1,87*,1,6,0,-1
O=C(Nc1ccc2oc(-c3cccnc3)nc2c1)c1ccc([N+](=O)[O-])o1,5,100*,0.9,24,35,-1
CCn1c(=O)c(C(=O)NNS(=O)(=O)c2ccc(C)cc2)c(O)c2ccccc21,26,59*,0.7,-12,-1,0
COc1ccc(/C=N/NC(=O)c2ccc(CSc3nc(C)cc(C)n3)cc2)cc1O,11,-8,0.9,-6,34,0
Cc1ccc(OCC(=O)NCc2cccnc2)cc1,3,16,1,13,1,0
O=C(CSc1ccc([N+](=O)[O-])cc1)OCC(=O)N1CCCC1=O,/,/,/,/,-7,/
Cc1ccc(S(=O)(=O)c2ccc(Cl)cc2)cc1S(=O)(=O)N1CCN(C)CC1,0,99*,1,4,2,0
SMILES,Diaphorase inh,L major viab,Diaph act CS,G6PDH CS,PfGluPho inh,DTT redox prof
CC1(C)Cc2c(sc3c2c(=N)n(Cc2ccco2)c(=O)n3Cc2ccccc2)CO1,15,82*,0.8,-5,-2,2
CCCCn1c(NCc2ccc3c(c2)OCO3)nc2ccccc21,-16,38,1.2,3,-6,1
CCOC(=O)CSc1nc(Nc2ccc3c(c2)OCO3)c2ccccc2n1,25,56*,0.8,8,26,3
CCN(CC(=O)Nc1cccc(S(=O)(=O)N(C)c2ccccc2)c1)Cc1cccs1,/,/,/,/,7,/
COc1cccc(-c2nc(SCC(=O)Nc3nc(-c4ccccc4)c(C)s3)[nH]c(=O)c2C#N)c1,81*,-7,0.2,8,-56,0
O=C(Nc1nc(-c2ccc(S(=O)(=O)N3CCCCCC3)cc2)cs1)c1cccs1,22,22,0.8,-28,2,1
COc1ccc(CC(=O)OCC(=O)Nc2ccc(Br)cc2)cc1,5,-7,0.9,-6,7,0
Cc1ccc2c(c1)c1c(n2CC(O)CNC(C)(C)C)CCCC1 (centres undefined),11,82*,0.9,3,32,0
COc1ccc(CNC(=O)/C=C/c2ccc(S(=O)(=O)NCc3ccco3)cc2)cc1OC,14,68*,0.9,-6,15,0
CC(C)c1ccc(OCC(O)CN2CCN(c3ccccc3)CC2)cc1 (centres undefined),10,87*,0.9,1,6,2
CS/C(=N\N(C)C(N)=O)c1ccccc1,14,69*,0.9,1,3,-1
COc1cccc2c1nc(C)c1cc(C)oc12,8,4,0.9,0,-17,1
COc1ccc(CCNc2ccc(C(CC(N)=O)NC(=O)c3cc(C)cc(C)c3)cc2[N+](=O)[O-])cc1 (centres undefined),/,/,/,/,15,/
C#CCCOC(=O)N1C2=NC(C(=O)OC)=C(C(=O)OC)[C@@H]3Nc4ccccc4[C@]23C[C@H]1C(=O)OC,/,/,/,/,-8,/
COc1cccc(-c2cc3nc(-c4ccccc4)cc(=O)n3[nH]2)c1,/,/,/,/,-22,/
CCc1nnc2n1N=C(c1ccc(Cl)cc1)CS2,/,/,/,/,1,/
CCCCOc1ccc(CSC(CC(=O)O)C(=O)O)cc1 (centres undefined),-1,-8,1,-4,-24,3
Cc1ccc(NC(=S)N2CCC(N(C)CC3CCCO3)CC2)c(C)c1 (centres undefined),10,90*,0.9,-2,8,0
[O-]/C(=C(\C(=S)Nc1ccc(SC(F)F)cc1)[n+]1ccccc1)c1ccc(Cl)cc1Cl,11,84*,0.9,-6,14,0
O=C(O)CSCC(=O)Nc1ccccc1SCCS(=O)(=O)c1ccc(Cl)cc1,/,/,/,/,0,/
CCOC(=O)c1ccc(N2C(=O)C=CC2=O)cc1,-1,4,1,9,66*,0
Cc1ccc(NC(=O)N(CCCN2CCOCC2)Cc2cccnc2)cc1C,7,65*,0.9,-3,-4,-1
Cc1cccc(NCc2ccc(N(C)C)cc2)n1,/,/,/,/,14,/
CCCCN(CCCNC(=O)Cn1nc(CC)n2c(cc3sc(C)cc32)c1=O)Cc1ccccc1,/,/,/,/,-18,/
CCOC(=O)c1nn(-c2ccc(Cl)cc2C)ccc1=O,/,/,/,/,-13,/
CCOC(=O)c1c(NC(=O)CC)sc2c1CCN(Cc1ccccc1)C2,/,/,/,/,11,/
c1ccc(Nc2nc(-c3ccccn3)cs2)cc1,6,101*,0.9,-22,12,0
Cc1cccc(C(=O)NCC(=O)OCc2nc(N)nc(Nc3ccccc3C)n2)c1,/,/,/,/,4,/
